Efflux pump inh = blocks antifungal efflux pumps in multiplex yeast assay. 0.44% of 330,000 active. S. cerevisiae Candida pump triplex, Nile Red efflux. inhibition, % at 10 µM;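 active = plate passing quality check with inhibition over a set limit, or well fluorescence over plate mean plus 4 SD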;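 note: Nile Red retained in pooled yeast measured as flow cytometry median fluorescence; 0% = buffer negative control and 100% = Enniatin B positive control; higher means more Nile Red kept so more efflux inhibition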
Arrestin-AP2 inh = human beta-arrestin and AP2 interaction inhibition; FITC-arrestin peptide / GST-AP2 beads, flow cytometry; AP2 beta2 appendage carries R879A mutation; inhibition, % at 10 µM; 0.31% of 340,000 active;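 active = inhibition above a set limit, near 3 SD of compounds lacking own fluorescence, cut at about 54% in these data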;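 note: plate controls were DMSO wells for no effect and 5 µM unlabelled arrestin peptide for full effect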
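Assay system: GST-AP2 R879A bound to glutathione beads, E. coli-expressed; Medium: PBS with 0.05% Tween 20 and 0.1% BSA; Also added: fluorescein-tagged arrestin peptide at 50 nM final; Timing: 12 min plus 1 h, RT; Measured by: flow cytometry, FL1 (488/535 nm); Evaluation: percent drop in bead-associated FITC signal.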
Neddyl block = inhibitors of human cullin neddylation; 0.58% of 360,000 active; P61081+Q13564; AID 651699; TR-FRET cullin neddylation, biochemical; inhibition, % at 25 µM; in the data active = inhibition above about 36%
DSG3 Ab inh = inhibitors of pemphigus antibody binding to human desmoglein-3; DSG3-coupled beads, scFv-anti-DSG3-GFP binding, flow cytometry; hits give low values; binding (percent of control), % at 10 µM; 0.48% of 310,000 active;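 active = binding more than 3 SD below its plate's average and above zero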;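 note: hits lower antibody fragment binding to DSG3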
Neddyl inh conf = cullin neddylation inhibition, confirmation. shares compounds with Neddyl block. TR-FRET cullin neddylation biochemical assay. calls only at 25 µM. 13% of 1,800 active. AID 652217; in the data active = inhibition above about 40%;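 note: neddylation substrate is the cullin 1 ring ligase complex with SKP2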
Active calls of the source: *. Only some compounds are listed: those with a hit (about 1.7% of all), similar ones and a draw of the others.

Results for Cc1ccc2[nH]c3c(Cl)ncnc3c2c1 ?
Efflux pump inh: 0; Arrestin-AP2 inh: 40; DSG3 Ab inh: 90

How did COc1ccc2c(c1)[nH]c1c(Cl)ncnc12 do in these assays?
Efflux pump inh: 0; Arrestin-AP2 inh: -1; Neddyl block: 40*; DSG3 Ab inh: 89; Neddyl inh conf: inactive

How did CCOc1cc(C2NC(=O)c3ccccc3O2)ccc1OC(C)C (centres undefined) do in these assays?
Efflux pump inh: 0; Arrestin-AP2 inh: 4; Neddyl block: 45*; DSG3 Ab inh: 107; Neddyl inh conf: inactive

What do the screens show for `Cc1c(C)c2cc(Cl)c(OCc3nn[nH]n3)cc2oc1=O`?
Efflux pump inh: 0; Arrestin-AP2 inh: -3; Neddyl block: 47*; DSG3 Ab inh: 95; Neddyl inh conf: inactive

How did O=C(Nc1cccc2ccccc12)c1csc(COCCO)n1 do in these assays?
Neddyl block: -6

What do the screens show for `Cc1cccc(CSc2nnc(-c3cccs3)n2Cc2ccco2)c1`?
Efflux pump inh: 0; Arrestin-AP2 inh: -5; Neddyl block: 6; DSG3 Ab inh: 82

What do the screens show for `COCCn1cc(C(=O)N2CCCC(C)C2)c2c3ccccc3n(C)c2c1=O` (centres undefined)?
Efflux pump inh: 0; Arrestin-AP2 inh: 3; Neddyl block: 42*; DSG3 Ab inh: 98; Neddyl inh conf: inactive

How did Cc1cc(C(=O)Nc2sc3c(c2C#N)CCC3)no1 do in these assays?
Efflux pump inh: 0; Arrestin-AP2 inh: 1; Neddyl block: -2; DSG3 Ab inh: 109

Results for S=C(NCCc1ccccc1)N/N=C/c1cccc(Cl)c1Cl ?
Efflux pump inh: 0; Arrestin-AP2 inh: 6; Neddyl block: -4; DSG3 Ab inh: 107

How did O=C(CNC(=O)C12CC3CC(CC(C3)C1)C2)N1CCN(S(=O)(=O)/C=C/c2ccccc2)CC1 do in these assays?
Efflux pump inh: 0; Arrestin-AP2 inh: 43; Neddyl block: 0; DSG3 Ab inh: 101

Results for CC(=O)c1ccc2c3c(cccc13)CC2 ?
Efflux pump inh: 0; Arrestin-AP2 inh: 6; Neddyl block: 38*; DSG3 Ab inh: 100; Neddyl inh conf: inactive

How did CCc1ccc(-c2cc(C(=O)Nc3c(C)n(C)n(-c4ccccc4)c3=O)c3ccccc3n2)s1 do in these assays?
Efflux pump inh: 0; Arrestin-AP2 inh: -4; Neddyl block: 41*; DSG3 Ab inh: 103; Neddyl inh conf: inactive

What do the screens show for `CCOC(=O)c1c(/N=C/N(C)C)sc(C)c1C`?
Efflux pump inh: 0; Arrestin-AP2 inh: 13; Neddyl block: -14; DSG3 Ab inh: 100

Results for COc1ccc(C2CC(c3cccs3)=NN2C(=O)CSC2=NCCS2)cc1 (centres undefined) ?
Efflux pump inh: 0; Arrestin-AP2 inh: 6; Neddyl block: 43*; DSG3 Ab inh: 135; Neddyl inh conf: inactive

How did CCOc1ccccc1CNCC1CCCO1 (centres undefined) do in these assays?
Efflux pump inh: 0; Arrestin-AP2 inh: 6; Neddyl block: 3; DSG3 Ab inh: 112

Results for COc1ccc(/C=C/c2nnc(NC(C)=O)s2)cc1 ?
Efflux pump inh: 0; Arrestin-AP2 inh: 1; Neddyl block: 43*; DSG3 Ab inh: 112; Neddyl inh conf: inactive

How did COc1ccc2oc(C(=O)N3CCN(S(=O)(=O)c4ccc(F)cc4)CC3)c(C)c2c1 do in these assays?
Efflux pump inh: 0; Arrestin-AP2 inh: -4; Neddyl block: 8

How did O=C(NC1CCCCC1)c1cnn2c(C(F)(F)F)cc(-c3ccco3)nc12 do in these assays?
Efflux pump inh: 0; Arrestin-AP2 inh: 11; Neddyl block: 42*; DSG3 Ab inh: 97; Neddyl inh conf: active

Results for CCOC(=O)c1sc(-c2cccs2)nc1C ?
Efflux pump inh: 0; Arrestin-AP2 inh: -26; Neddyl block: 46*; DSG3 Ab inh: 101; Neddyl inh conf: inactive

How did CC(=O)c1ccc(NC(=O)CN2c3cccc4cccc(c34)S2(=O)=O)cc1 do in these assays?
Efflux pump inh: 0; Arrestin-AP2 inh: 0; Neddyl block: 48*; DSG3 Ab inh: 89; Neddyl inh conf: inactive

How did CS(=O)(=O)N(CC(=O)N1CCOCC1)c1cccc(F)c1 do in these assays?
Efflux pump inh: 0; Arrestin-AP2 inh: -2; Neddyl block: -2; DSG3 Ab inh: 77*
